Data: ChEMBL document CHEMBL4825663 (J Med Chem, 2021)
≈ marks a conversion by molar mass, not a printed value. Calls of active or inactive are those of the source. No cut-off for these calls is given here.

What was measured:
[1] = Tmax in Sprague-Dawley rat at 20 mg/kg, po measured upto 24 hrs by LC-MS/MS analysis; format: ADME, organism-based; conditions: in vivo
[2] = Toxicity in athymic nude mouse xenografted with human MDA-MB-231 cells assessed as reduction in body weight at 40 mg/kg, po administered every other day for 4 doses in presence of 16 mg/kg encequidar and monitored for 70 to 82 days; format: organism-based; set-up: scale not given: the % may be the effect or the level left; conditions: in vivo, time 70-82 day
Outline: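 Female athymic NCr-nu mice (n = 10/group) bearing subcutaneous MDA-MB-231 xenografts were treated from day 8. […] Individual body weights were monitored for 82 days after implantation.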

[3] = Oral bioavailability in Sprague-Dawley rat at 20 mg/kg measured upto 24 hrs in presence of 10 mg/kg encequidar by LC-MS/MS analysis; format: ADME, organism-based; conditions: in vivo
[4] = tested on: MDA-MB-231; assay: Antitumor activity against human MDA-MB-231 cells xenografted in athymic nude mouse assessed as reduction in tumor growth at 40 mg/kg, po administered every other day for 4 doses in presence 16 mg/kg encequidar and monitored for 70 to 82 days; format: functional, organism-based; conditions: time 70-82 day
[5] = in vivo; conditions: Sprague-Dawley, rat, po, 20 mg/kg
[6] = tested on: MDA-MB-231; assay: (§1) Antitumor activity against human MDA-MB-231 cells xenografted in athymic nude mouse assessed as reduction in median number of days for tumor to reach two tumor mass doubling at 18 mg/kg, iv administered every other day for 4 doses and monitored for 70 to 82 days (reference value: 13.1 day); format: functional; conditions: time 70-82 day
[7] = tested on: MDA-MB-231; assay: as §1, with “at 20” for “at 18”, “mg/kg, po” for “mg/kg, iv”, “doses in presence of 8 mg/kg encequidar” for “doses”; format: functional; conditions: time 70-82 day
[8] = AUClast in Sprague-Dawley rat at 20 mg/kg, po measured upto 24 hrs by LC-MS/MS analysis; format: ADME, organism-based; set-up: route oral, dose 20 mg/kg, time <=24; conditions: in vivo
[9] = tested on: HT-29; assay: Antitumor activity against human HT-29 cells xenografted in athymic nude mouse assessed as induction of remission of tumor growth at 40 mg/kg, po in presence of 20 mg/kg encequidar measured until day 47; format: functional, organism-based
[10] = Drug absorption in fed Beagle dog plasma at 6 mg/kg, po measured upto 24 hrs in presence of 3 mg/kg encequidar by LC-MS/MS analysis; format: ADME, organism-based, Canis lupus familiaris; conditions: in vivo
[11] = Drug accumulation in Beagle dog plasma at 6 mg/kg, po administered once per week for 4 weeks in presence of 3 mg/kg encequidar by LC-MS/MS analysis; format: ADME, organism-based, Canis lupus familiaris; conditions: in vivo, 672 h
[12] = Half life in Sprague-Dawley rat at 20 mg/kg, po measured upto 24 hrs by LC-MS/MS analysis; conditions: in vivo
[13] = Toxicity in Sprague-Dawley rat at 2000 mg/kg, po administered as single dose and measured upto 13 weeks; format: organism-based; conditions: in vivo, 2184 h
[14] = Drug distribution in Sprague-Dawley rat liver; format: ADME, tissue-based; conditions: in vivo
[15] = Cmax in Sprague-Dawley rat at 10 mg/kg, po measured upto 48 hrs by LC-MS/MS analysis; conditions: in vivo
[16] = Drug distribution in Sprague-Dawley rat spinal cord; format: ADME, tissue-based; conditions: in vivo
[17] = biological target: T1, Organic anion transporter 3 (Homo sapiens, UniProt Q8TCC7); assay: Inhibition of human OAT3 assessed as reduction in intracellular probe substrate accumulation upto 100 uM by microplate scintillation counter analysis relative to control; format: cell-based
T1 sequence (Q8TCC7 whole entry): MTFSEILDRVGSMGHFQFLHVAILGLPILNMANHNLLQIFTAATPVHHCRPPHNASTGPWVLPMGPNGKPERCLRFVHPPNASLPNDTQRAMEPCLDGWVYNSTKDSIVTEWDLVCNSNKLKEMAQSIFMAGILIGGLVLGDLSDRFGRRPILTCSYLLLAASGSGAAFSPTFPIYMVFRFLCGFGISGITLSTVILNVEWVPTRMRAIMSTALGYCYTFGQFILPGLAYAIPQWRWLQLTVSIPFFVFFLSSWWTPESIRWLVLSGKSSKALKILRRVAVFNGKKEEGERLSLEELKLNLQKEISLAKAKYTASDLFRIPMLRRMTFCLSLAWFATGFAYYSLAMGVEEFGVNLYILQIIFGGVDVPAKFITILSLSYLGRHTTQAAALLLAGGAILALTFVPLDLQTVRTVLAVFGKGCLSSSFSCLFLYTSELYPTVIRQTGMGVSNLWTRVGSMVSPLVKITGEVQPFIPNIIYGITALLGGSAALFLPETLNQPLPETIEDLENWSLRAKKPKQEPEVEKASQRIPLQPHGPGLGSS
Outline: (§2)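 Cellular uptake-inhibition assays used Chinese hamster ovary, HEK293 or MDCKII cells stably expressing the respective human SLC transporter, run alongside the corresponding control cells. Inhibitor was tested at concentrations up to 100 μM.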

[18] = Oral bioavailability in Sprague-Dawley rat at 10 mg/kg measured upto 48 hrs by LC-MS/MS analysis; format: ADME, organism-based; conditions: in vivo
Outline: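 Plasma pharmacokinetics in male Sprague-Dawley rats and male Beagle dogs (n = 3 per species), each given a single dose by IV at 3 mg/kg and by PO at 10 mg/kg. Cmax, Tmax, T1/2 and AUClast were derived for each route. F (%) was calculated from the PO and IV AUClast.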

[19] = biological target: T2, Multidrug and toxin extrusion protein 1 (Homo sapiens, UniProt Q96FL8); assay: Inhibition of human MATE1 assessed as reduction in intracellular probe substrate accumulation upto 100 uM by microplate scintillation counter analysis relative to control; format: cell-based; outline: as §2
T2 sequence (Q96FL8 whole entry): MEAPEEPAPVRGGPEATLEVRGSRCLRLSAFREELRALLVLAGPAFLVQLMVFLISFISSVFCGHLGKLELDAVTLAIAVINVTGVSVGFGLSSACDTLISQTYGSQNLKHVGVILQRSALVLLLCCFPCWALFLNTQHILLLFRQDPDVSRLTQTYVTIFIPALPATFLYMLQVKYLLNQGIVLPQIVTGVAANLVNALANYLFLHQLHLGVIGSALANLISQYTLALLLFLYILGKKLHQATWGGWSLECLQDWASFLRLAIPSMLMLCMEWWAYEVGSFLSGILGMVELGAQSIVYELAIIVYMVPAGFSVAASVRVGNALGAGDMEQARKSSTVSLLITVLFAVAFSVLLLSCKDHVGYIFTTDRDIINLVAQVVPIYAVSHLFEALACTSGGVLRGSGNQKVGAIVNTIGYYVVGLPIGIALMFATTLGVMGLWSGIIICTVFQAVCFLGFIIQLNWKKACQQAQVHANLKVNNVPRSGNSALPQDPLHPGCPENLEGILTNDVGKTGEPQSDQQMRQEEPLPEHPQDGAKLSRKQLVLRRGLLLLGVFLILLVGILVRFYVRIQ

[20] = Toxicity in Beagle dog assessed as enlargement of lymph nodes at >= 100 mg/kg, po and measured after 13 weeks; format: organism-based, Canis lupus familiaris; conditions: in vivo, 2184 h
[21] = Drug distribution in Beagle dog brain; format: ADME, tissue-based, Canis lupus familiaris; conditions: in vivo
[22] = Aqueous solubility of compound at pH 3.8; format: physicochemical; conditions: aqueous solution

**Q.** What does the source list for CC(=O)O[C@H]1C(=O)[C@@]2(C)[C@H]([C@H](OC(=O)c3ccccc3)[C@]3(O)C[C@H](OC(=O)[C@H](O)[C@@H](NC(=O)c4ccccc4)c4ccccc4)C(C)=C1C3(C)C)[C@]1(OC(C)=O)CO[C@@H]1C[C@@H]2O [PACLITAXEL]?
**A.** Tmax [1]: 0.9 h; Activity [2]: 5%; bioavailability [3]: 41.3%; Activity [4]: Active; half-life at 24 h [5]: 6.8 h; Time [6]: >69 days; Time [7]: 15.1 days; AUC(0-t) at 24 h [8]: 308 ng·h/mL; Activity [9]: Active; Drug absorption [10]: Not Active; Drug uptake [11]: Not Active; half-life at 24 h [12]: 8 h

**Q.** What does the source list for COc1cc2c(cc1OC)CN(CCc1ccc(-n3nnc(-c4cc(OC)c(OC)cc4NC(=O)c4cc(=O)c5ccccc5o4)n3)cc1)CC2?
**A.** Activity [13]: Non-Toxic; Drug uptake [14]: Active; Cmax [15]: 7.1 ng/mL; Drug uptake [16]: Not Active; inhibition (INH) [17]: < 50%; bioavailability [18]: 6.25%; inhibition (INH) [19]: < 50%; Activity [20]: Toxic; Drug uptake [21]: Not Active; solubility [22]: 0.219 µg/mL (≈ 0.318 µM)
